Measured values reported in paper PMC9116722 (Cancer chemotherapy and pharmacology, 2022).

Assay: Adverse events
Format: in vivo, human
How it was run: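 Patients with germline BRCA-mutated cancers, or BRCA-wildtype TNBC or platinum-refractory ovarian cancer, took oral drug continuously twice daily in 28-day cycles. There were nine dose levels from 50 to 500 mg BID under 3+3 escalation, run separately per cohort after the first DLT. Toxicities were graded by CTCAE v4.0, with DLTs assessed during cycle 1.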

C[C@]1(c2nc3c(C(N)=O)cccc3[nH]2)CCCN1 [veliparib]
32 (33) number of patients (%): Vomiting, Any Grade (BRCAmut and BRCAwt combined)
17 (17) number of patients (%): Neutrophil count decreased, Any Grade (BRCAmut and BRCAwt combined)
37 (38) number of patients (%): Lymphocyte count decreased, Any Grade (BRCAmut and BRCAwt combined)
14 (14) number of patients (%): Lymphocyte count decreased, Grade 3 (BRCAmut and BRCAwt combined) | Platelet count decreased, Grade 1 (BRCAmut and BRCAwt combined)
6 (6) number of patients (%): Insomnia, Grade 1 (BRCAmut and BRCAwt combined)
20 (20) number of patients (%): Nausea, Grade 2 (BRCAmut and BRCAwt combined) | White blood cell decreased, Grade 1 (BRCAmut and BRCAwt combined)
13 (13) number of patients (%): Neutrophil count decreased, Grade 1 (BRCAmut and BRCAwt combined)
15 (15) number of patients (%): Lymphocyte count decreased, Grade 2 (BRCAmut and BRCAwt combined)
5 (5) number of patients (%): Myalgia, Any Grade (BRCAmut and BRCAwt combined)
25 (26) number of patients (%): Vomiting, Grade 1 (BRCAmut and BRCAwt combined)
14%: grade 3/4 decreased lymphocyte count (BRCAmut group)
0 (0) number of patients (%): Hypophosphatemia, Grade 4 (BRCAmut and BRCAwt combined) | Insomnia, Grade 3 (BRCAmut and BRCAwt combined) | Insomnia, Grade 4 (BRCAmut and BRCAwt combined) | Myalgia, Grade 3 (BRCAmut and BRCAwt combined) | Myalgia, Grade 4 (BRCAmut and BRCAwt combined) | Nausea, Grade 4 (BRCAmut and BRCAwt combined) | Neutrophil count decreased, Grade 3 (BRCAmut and BRCAwt combined) | Neutrophil count decreased, Grade 4 (BRCAmut and BRCAwt combined) | Platelet count decreased, Grade 3 (BRCAmut and BRCAwt combined) | White blood cell decreased, Grade 3 (BRCAmut and BRCAwt combined) | White blood cell decreased, Grade 4 (BRCAmut and BRCAwt combined)
27 (28) number of patients (%): White blood cell decreased, Any Grade (BRCAmut and BRCAwt combined)
1 (33) number of patients (%): Any Grade 3/4 toxicity (BRCAmut, DL2 100/50 mg AM/PM) | Any Grade 4 toxicity (BRCAmut, DL2 100/50 mg AM/PM) | Thromboembolic event, Grade 4 (BRCAmut, DL2 100/50 mg AM/PM)
7 (7) number of patients (%): Insomnia, Any Grade (BRCAmut and BRCAwt combined) | Lymphocyte count decreased, Grade 1 (BRCAmut and BRCAwt combined) | Vomiting, Grade 2 (BRCAmut and BRCAwt combined) | White blood cell decreased, Grade 2 (BRCAmut and BRCAwt combined)
4 (4) number of patients (%): Hypophosphatemia, Grade 2 (BRCAmut and BRCAwt combined) | Myalgia, Grade 1 (BRCAmut and BRCAwt combined) | Neutrophil count decreased, Grade 2 (BRCAmut and BRCAwt combined)
1 (14) number of patients (%): Alkaline phosphatase increased, Grade 3 (BRCAmut, DL1 50/50 mg AM/PM) | Any Grade 3/4 toxicity (BRCAmut, DL1 50/50 mg AM/PM) | Any Grade 3 toxicity (BRCAmut, DL1 50/50 mg AM/PM) | Aspartate aminotransferase increased, Grade 3 (BRCAmut, DL1 50/50 mg AM/PM)
64 (65) number of patients (%): Nausea, Any Grade (BRCAmut and BRCAwt combined)
18 (18) number of patients (%): Platelet count decreased, Any Grade (BRCAmut and BRCAwt combined)
2 (2) number of patients (%): Hypophosphatemia, Grade 3 (BRCAmut and BRCAwt combined) | Nausea, Grade 3 (BRCAmut and BRCAwt combined)
0 number of patients (%): Abdominal pain, Grade 3 (BRCAmut, DL1 50/50 mg AM/PM) | Anemia, Grade 3 (BRCAmut, DL1 50/50 mg AM/PM) | Anemia, Grade 4 (BRCAmut, DL1 50/50 mg AM/PM) | Any Grade 4 toxicity (BRCAmut, DL1 50/50 mg AM/PM) | Appendicitis, Grade 3 (BRCAmut, DL1 50/50 mg AM/PM) | Dehydration, Grade 3 (BRCAmut, DL1 50/50 mg AM/PM) | Dyspnea, Grade 4 (BRCAmut, DL1 50/50 mg AM/PM) | Fatigue, Grade 3 (BRCAmut, DL1 50/50 mg AM/PM) | Headache, Grade 3 (BRCAmut, DL1 50/50 mg AM/PM) | Hypophosphatemia, Grade 3 (BRCAmut, DL1 50/50 mg AM/PM) | Lymphocyte count decreased, Grade 3 (BRCAmut, DL1 50/50 mg AM/PM) | Lymphocyte count decreased, Grade 4 (BRCAmut, DL1 50/50 mg AM/PM) | Nausea, Grade 3 (BRCAmut, DL1 50/50 mg AM/PM) | Platelet count decreased, Grade 4 (BRCAmut, DL1 50/50 mg AM/PM) | Thromboembolic event, Grade 3 (BRCAmut, DL1 50/50 mg AM/PM) | Thromboembolic event, Grade 4 (BRCAmut, DL1 50/50 mg AM/PM) | Urinary tract infection, Grade 3 (BRCAmut, DL1 50/50 mg AM/PM) | Abdominal pain, Grade 3 (BRCAmut, DL2 100/50 mg AM/PM) | Alkaline phosphatase increased, Grade 3 (BRCAmut, DL2 100/50 mg AM/PM) | Anemia, Grade 3 (BRCAmut, DL2 100/50 mg AM/PM) | Anemia, Grade 4 (BRCAmut, DL2 100/50 mg AM/PM) | Any Grade 3 toxicity (BRCAmut, DL2 100/50 mg AM/PM) | Appendicitis, Grade 3 (BRCAmut, DL2 100/50 mg AM/PM) | Aspartate aminotransferase increased, Grade 3 (BRCAmut, DL2 100/50 mg AM/PM) | Dehydration, Grade 3 (BRCAmut, DL2 100/50 mg AM/PM) | Dyspnea, Grade 4 (BRCAmut, DL2 100/50 mg AM/PM) | Fatigue, Grade 3 (BRCAmut, DL2 100/50 mg AM/PM) | Headache, Grade 3 (BRCAmut, DL2 100/50 mg AM/PM) | Hypophosphatemia, Grade 3 (BRCAmut, DL2 100/50 mg AM/PM) | Lymphocyte count decreased, Grade 3 (BRCAmut, DL2 100/50 mg AM/PM) | Lymphocyte count decreased, Grade 4 (BRCAmut, DL2 100/50 mg AM/PM) | Nausea, Grade 3 (BRCAmut, DL2 100/50 mg AM/PM) | Platelet count decreased, Grade 4 (BRCAmut, DL2 100/50 mg AM/PM) | Thromboembolic event, Grade 3 (BRCAmut, DL2 100/50 mg AM/PM) | Urinary tract infection, Grade 3 (BRCAmut, DL2 100/50 mg AM/PM) | Abdominal pain, Grade 3 (BRCAmut, DL3 100/100 mg AM/PM) | Alkaline phosphatase increased, Grade 3 (BRCAmut, DL3 100/100 mg AM/PM)
3 (3) number of patients (%): Platelet count decreased, Grade 2 (BRCAmut and BRCAwt combined)
42 (43) number of patients (%): Nausea, Grade 1 (BRCAmut and BRCAwt combined)
1 (1) number of patients (%): Insomnia, Grade 2 (BRCAmut and BRCAwt combined) | Lymphocyte count decreased, Grade 4 (BRCAmut and BRCAwt combined) | Myalgia, Grade 2 (BRCAmut and BRCAwt combined) | Platelet count decreased, Grade 4 (BRCAmut and BRCAwt combined)
24%: incidence of grade 3/4 toxicity (BRCAmut group)
